Data set [1] is described as follows: n-octanol/buffer partition coefficient, log D of the compound at pH 7.4 by HPLC method. In kind it is physicochemical.
The nature of data set [2]: Biotransformation in CD1 mouse liver microsomes at 5 uM measured at 20 mins by HPLC/ESI-MS/MS analysis. Conditions: read-out: Drug metabolism. In kind it is ADME. The gist of the method:
(§1)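 Hepatic microsomes (male CD1 mouse, male Sprague-Dawley rat, or pooled human) at 1 mg/mL protein with 1 mg/mL BSA; substrate 5 µM. Reference sample held 0 min without cofactor; test sample run 20 min with 1 mM NADPH. Reaction quenched with 1 volume ACN, proteins spun out, supernatant analysed by HPLC/ESI-MS/MS in positive SIR. % biotransformation = (1 − area B/area A) × 100.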

A short description of data set [3]: Biotransformation in Sprague-Dawley rat liver microsomes at 5 uM measured at 20 mins by HPLC/ESI-MS/MS analysis. In kind it is ADME. Conditions: read-out: Drug metabolism. In short, it runs like this:
as §1

Data set [4] in a line: Biotransformation in human liver microsomes at 5 uM measured at 20 mins by HPLC/ESI-MS/MS analysis. It is filed as ADME. The following applies: read-out: Drug metabolism. The gist of the method:
as §1

In data set [1], `CN(C)C(=O)Cc1nn(-c2ccc(OCC#CCF)cc2)c(=O)c2c1c1ccc(Cl)cc1n2C` returned a logD of 3.54. Also, the metabolised at 20 min, 5 µM in data set [2] was 42%; in data set [3] it was 25%; in data set [4] it was 47%.

As for `CN(C)C(=O)Cc1nn(-c2ccccc2)c(=O)c2c1c1ccc(Cl)cc1n2CCF`, the logD in data set [1] amounted to 3.09. The results for the metabolised at 20 min, 5 µM in data set [2], in data set [3] and in data set [4] were 5%, 14% and 19%, respectively.

In turn, `CN(C)C(=O)Cc1nn(-c2ccccc2)c(=O)c2c1c1ccc(Cl)cc1n2CCCCF` returned a log distribution coefficient (logD) in data set [1] of 3.66.

Consider `CN(C)C(=O)Cc1nn(-c2ccccc2)c(=O)c2c1c1ccc(Cl)cc1n2CCOCCOCCF`, for which the logD in data set [1] was 3.19.

Consider `CN(C)C(=O)Cc1nn(-c2ccc(OCCCCF)cc2)c(=O)c2c1c1ccc(Cl)cc1n2C`, for which the logD in data set [1] was found to be 3.75. Besides, the metabolised at 20 min, 5 µM in data set [2] stood at 1%; in data set [3], 13%; in data set [4], 16%.

`CN(C)C(=O)Cc1nn(-c2ccc(OCCOCCOCCF)cc2)c(=O)c2c1c1ccc(Cl)cc1n2C` returned a log distribution coefficient (logD) in data set [1] of 3.08. Further, the metabolised at 20 min, 5 µM in data set [2] was found to be 69%; in data set [3], 52%; in data set [4], 81%.

As for `COc1ccc(-n2nc(CC(=O)N(C)C)c3c4ccc(Cl)cc4n(C)c3c2=O)cc1`, in data set [1], the logD stood at 3.01. For the same molecule, the results for the metabolised at 20 min, 5 µM in data set [2], in data set [3] and in data set [4] were 22%, 4% and 22%, respectively.

In data set [1], `CN(C)C(=O)Cc1nn(-c2ccccc2)c(=O)c2c1c1ccc(Cl)cc1n2CCOCCF` gave a logD of 3.2.

Consider `CN(C)C(=O)Cc1nn(-c2ccc(OCCOCCF)cc2)c(=O)c2c1c1ccc(Cl)cc1n2C`, for which the pH-dependent lipophilicity (logD) in data set [1] came out at 3.11. The metabolised at 20 min, 5 µM came to 17% in data set [2], 11% in data set [3] and 17% in data set [4].

`CN(C)C(=O)Cc1nn(-c2ccccc2)c(=O)c2c1c1ccc(Cl)cc1n2C/C=C/CF`: the logD in data set [1] was 3.48. For the same molecule, the values for the metabolised at 20 min, 5 µM in data set [2], in data set [3] and in data set [4] were 31%, 44% and 38%, respectively.

Regarding `CN(C)C(=O)Cc1nn(-c2ccc(OCCF)cc2)c(=O)c2c1c1ccc(Cl)cc1n2C`, in data set [1], the log distribution coefficient (logD) was 3.12. Moreover, the metabolised at 20 min, 5 µM in data set [2] worked out at 0%; in data set [3], 2%; in data set [4], 0%.

As for `CN(C)C(=O)Cc1nn(-c2ccccc2)c(=O)c2c1c1ccc(Cl)cc1n2CC#CCF`, the log distribution coefficient (logD) in data set [1] worked out at 3.44. The metabolised at 20 min, 5 µM in data set [2] amounted to 39%; in data set [3], 26%; in data set [4], 30%.

In turn, `CN(C)C(=O)Cc1nn(-c2ccccc2)c(=O)c2c1c1ccc(Cl)cc1n2CCCF` yielded a logD in data set [1] of 3.38.

For `CN(C)C(=O)Cc1nn(-c2ccc(OC/C=C/CF)cc2)c(=O)c2c1c1ccc(Cl)cc1n2C`, the logD in data set [1] is 3.62. The figures for the metabolised at 20 min, 5 µM in data set [2], in data set [3] and in data set [4] were 53%, 41% and 76%, respectively.

On to `CN(C)C(=O)Cc1nn(-c2ccccc2)c(=O)c2c1c1ccc(Cl)cc1n2C`, for which the logD in data set [1] stood at 2.97. Besides, the figures for the metabolised at 20 min, 5 µM in data set [2], in data set [3] and in data set [4] were 21%, 14% and 10%, respectively.

The molecule `CN(C)C(=O)Cc1nn(-c2ccc(OCCCF)cc2)c(=O)c2c1c1ccc(Cl)cc1n2C` returned a log distribution coefficient (logD) in data set [1] of 3.48. In addition, the metabolised at 20 min, 5 µM turned out to be 4% in data set [2], 3% in data set [3] and 4% in data set [4].

These data come from ChEMBL document CHEMBL3612023, “Synthesis and in vitro characterization of novel fluorinated derivatives of the TSPO 18 kDa ligand SSR180575” (Eur J Med Chem, 2015).
